Columns and labels:
Plasmodium falciparum [1] = test: ST_JUDE: Plasmodium falciparum 3D7 EC50 (uM) as measured by SYBR green dye; type: functional, organism-based
Plasmodium falciparum [2] = test: ST_JUDE: Plasmodium falciparum K1 EC50 (uM) as measured by SYBR green dye; type: functional, organism-based
Plasmodium falciparum [3] = test: ST_JUDE: Cytotoxicity against Plasmodium falciparum 3D7; type: functional, organism-based
Summary of the method: (§1)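 Asexual P. falciparum grown in human erythrocytes, exposed to compounds for 72 h, and growth read as the DNA quantity in treated versus control cultures. Dose-response run at 12 concentrations from 10 μM to 5 nM.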

Plasmodium falciparum [4] = test: ST_JUDE: Cytotoxicity against Plasmodium falciparum K1; type: functional, organism-based; summary of the method: as §1
Plasmodium falciparum [5] = test: ST_JUDE: Cytotoxicity against Plasmodium falciparum V1/S; type: functional, organism-based
Toxoplasma gondii = test: ST_JUDE: Growth inhibition of to Toxoplasma gondii, in human U-2OS cells, as measured by luciferase.; type: functional, organism-based; conditions: RH, U2OS
Summary of the method: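 T. gondii parasites engineered to express luciferase; drug sensitivity read by luminescence.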

Trypanosoma brucei = test: ST_JUDE: Cytotoxicity using luciferase to measure ATP as an indicator of the viability of Trypanosoma brucei; type: functional, organism-based
Leishmania major = test: ST_JUDE: Cytotoxicity using Alamar Blue to measure viability of Leishmania major; type: functional, organism-based
Summary of the method: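 L. major promastigotes; drug susceptibility read with Alamar Blue.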

[6] = ST_JUDE: Cytotoxicity using luciferase to measure ATP as an indicator of the viability of human foreskin fibroblast cells (BJ); type: toxicity, cell-based
[7] = ST_JUDE: Cytotoxicity using luciferase to measure ATP as an indicator of the viability of human epithelial hepatocellular carcinoma cells (HepG2); type: toxicity, cell-based
[8] = ST_JUDE: Cytotoxicity using luciferase to measure ATP as an indicator of the viability of human epithelial embryonic kidney cells (HEK293); type: toxicity, cell-based
[9] = ST_JUDE: Cytotoxicity using luciferase to measure ATP as an indicator of the viability of human Burkitt''s lymphoma lymphoblast cells (Raji); type: toxicity, cell-based
Plasmodium falciparum [10] = test: ST_JUDE: Cytotoxicity against Plasmodium falciparum Dd2; type: functional, organism-based
Plasmodium falciparum [11] = test: ST_JUDE: Cytotoxicity against Plasmodium falciparum W2; type: functional, organism-based
Plasmodium falciparum [12] = test: ST_JUDE: Cytotoxicity against Plasmodium falciparum SB-A6; type: functional, organism-based
Plasmodium falciparum [13] = test: ST_JUDE: Cytotoxicity against Plasmodium falciparum D10 transfected with yeast DHOD; type: functional, organism-based

Row | SMILES | EC50 (Plasmodium falciparum [1]) [nM] | EC50 (Plasmodium falciparum [2]) [nM] | EC50 (Plasmodium falciparum [3]) [nM] | EC50 (Plasmodium falciparum [4]) [nM] | EC50 (Plasmodium falciparum [5]) [nM] | EC50 (Toxoplasma gondii) [nM] | EC50 (Trypanosoma brucei) [nM] | EC50 (Leishmania major) [nM] | EC50 [6] [nM] | EC50 [7] [nM] | EC50 [8] [nM] | EC50 [9] [nM] | EC50 (Plasmodium falciparum [10]) [nM] | EC50 (Plasmodium falciparum [11]) [nM] | EC50 (Plasmodium falciparum [12]) [nM] | EC50 (Plasmodium falciparum [13]) [nM]
1 | C/C=C/c1n(C)c2ccccc2[n+]1C | 1500 | 1380 | 916 | 993 | 1390 | > 22000 | > 38600 | > 17200 | > 40200 | > 40200 | > 40200 | > 40200 | 1630 | 1900 | 1070 | 701
2 | CCCN(C(=O)C(=O)Nc1ccc2nc3n(c(=O)c2c1)CCCCC3)c1ccc(OCC)cc1 | 673 | 289 | 490 | 326 | 215 | > 25900 | > 45300 | > 20200 | > 47300 | > 47300 | > 47300 | > 47300 | 700 | 334 | 346 | 220
3 | CCOc1cc2c(cc1OCC)C(c1cc(Cl)ccc1O)NCC2 (centres undefined) | 898 | 243 | 1820 | 722 | 1320 | > 25700 | 9490 | > 20100 | > 46900 | 21000 | > 46900 | > 46900 | 2010 | 732 | 3500 | 3570
4 | CCCn1c2c(c(=N)c3c1CCC3)CCCC2 | 2960 | 3020 | 2560 | 3000 | 7630 | > 22100 | > 38700 | 532 | > 40300 | > 40300 | > 40300 | > 40300 | 1970 | > 10400 | 3610 | > 10400
5 | COc1cc(C2CC(=O)NC3=C2C(=O)CC(c2ccccc2Cl)C3)cc(Br)c1O (centres undefined) | 1280 | 945 | 1860 | 1910 | 2730 | > 29700 | 16400 | > 23200 | > 54200 | > 54200 | > 54200 | > 54200 | 1910 | 1060 | 2450 | 1930
6 | Cc1ccc2c(c1)N(C)/C(=C/c1sc3ccccc3[n+]1CCO)S2 | 1580 | 440 | 320 | 420 | 546 | > 10600 | 6040 | > 8280 | > 19300 | > 19300 | > 19300 | 2100 | 341 | 432 | 514 | 362
7 | CCN(CC)CCCOC(=O)c1c(C)oc2cc3c(C(=O)OCCCN(CC)CC)c(C)oc3cc12 | 538 | 1270 | 2140 | 2890 | > 9980 | 10900 | 5220 | > 16600 | > 38900 | 4710 | 29200 | 23700 | 273 | 790 | 537 | 1730
8 | CCOC(=O)C1(Cc2ccccc2)CCN(Cc2cccc(OC)c2O)CC1 | 2290 | 1050 | 1490 | 645 | 908 | > 20300 | 30900 | > 15800 | > 37000 | > 37000 | > 37000 | > 37000 | 1760 | 1430 | 3000 | 2550
9 | COc1ccc(Nc2cc(C)c3ccc(O)cc3n2)cc1 | 545 | 216 | 688 | 241 | 307 | 25400 | > 45400 | > 20300 | > 47400 | 43000 | > 47400 | > 47400 | 709 | 284 | 1230 | 1070
10 | CN(C(=O)c1cc2c(s1)-c1ccccc1S(=O)(=O)C2)c1cccc(C(F)(F)F)c1 | 744 | 1250 | 350 | 356 | 684 | > 22400 | 18100 | > 17500 | > 40800 | > 40800 | > 40800 | > 40800 | 335 | 116 | 414 | 431
11 | OC(CNC1CCCC1)Cn1c2ccc(Cl)cc2c2cc(Cl)ccc21 (centres undefined) | 990 | 146 | 576 | 258 | 690 | > 13300 | 2020 | > 10400 | > 24300 | 8670 | 20500 | 10900 | 253 | 572 | 635 | 652
12 | Cc1ccc(C(O)(CNCc2ccccc2)c2ccc(Br)cc2)cc1 (centres undefined) | 2230 | 1110 | 2100 | 1170 | 1280 | > 26500 | 9550 | > 20700 | > 48300 | 20000 | > 48300 | 35500 | 1470 | 4370 | 3450 | 1730
13 | Clc1ccc(Nc2nc(NCc3ccco3)c3ccccc3n2)cc1 | 797 | 1710 | 1260 | 1830 | > 11900 | > 25400 | 9210 | 0.6 | > 46400 | 24000 | 31200 | > 46400 | 818 | > 11900 | 388 | 1150

These reach a lower EC50 (Plasmodium falciparum [1]). Values come first.

Row | EC50 (Plasmodium falciparum [1]) [nM] | EC50 (Plasmodium falciparum [2]) [nM] | SMILES | EC50 (Plasmodium falciparum [3]) [nM] | EC50 (Plasmodium falciparum [4]) [nM] | EC50 (Plasmodium falciparum [5]) [nM] | EC50 (Toxoplasma gondii) [nM] | EC50 (Trypanosoma brucei) [nM] | EC50 (Leishmania major) [nM] | EC50 [6] [nM] | EC50 [7] [nM] | EC50 [8] [nM] | EC50 [9] [nM] | EC50 (Plasmodium falciparum [10]) [nM] | EC50 (Plasmodium falciparum [11]) [nM] | EC50 (Plasmodium falciparum [12]) [nM] | EC50 (Plasmodium falciparum [13]) [nM]
14 | 504 | 433 | CO/C(O)=C1\C(C)=NC2=C(C(=O)CC(c3ccc(OC)c(OC)c3)C2)C1c1ccccc1F (centres undefined) | 427 | 412 | 911 | > 24500 | > 42900 | > 19200 | > 44800 | > 44800 | > 44800 | > 44800 | 766 | 296 | 556 | 746
15 | 500 | 212 | CCOc1cc(C2CC(=O)NC3=C2C(=O)CC(c2ccccc2Cl)C3)cc(Cl)c1O (centres undefined) | 890 | 916 | 1080 | > 23700 | 19700 | > 18500 | > 43200 | > 43200 | > 43200 | > 43200 | 1020 | 860 | 1150 | 1210
16 | 276 | 254 | CN1C(=O)/C(=C\c2ccccc2Cl)Sc2ccc(C(=O)NC3CCN(Cc4ccccc4)CC3)cc21 | 1740 | 2910 | 3970 | > 23300 | 3470 | > 18200 | > 42500 | 17900 | > 42500 | > 42500 | 1150 | > 10900 | 717 | 1090
17 | 184 | 85.7 | Cc1ccc2c(c1)C=C/C(=C\c1sc3ccccc3[n+]1C)N2C | 144 | 152 | 147 | 3950 | 175 | 1.2 | 7950 | 2250 | 6530 | 740 | 204 | 15.4 | 322 | 192
18 | 119 | 139 | COc1ccc(NC(=O)C2c3ccccc3C(=O)N(CC(C)C)C2c2cccs2)cc1Cl (centres undefined) | 117 | 134 | 244 | > 22100 | 2630 | > 17300 | > 40400 | > 40400 | > 40400 | > 40400 | 167 | 555 | 150 | 133
19 | 20.5 | 20.3 | COc1cc(OC)c(NC(=O)C2c3ccccc3C(=O)N(CC(C)C)C2c2cccs2)cc1Cl (centres undefined) | 47.3 | 93 | 131 | > 24700 | 7710 | > 19300 | > 45100 | > 45100 | > 45100 | > 45100 | 54.8 | 16 | 83.1 | 71.9

Reference: ChEMBL document CHEMBL1154198, “Chemical genetics of Plasmodium falciparum” (Nature, 2010)
